Data: ChEMBL document CHEMBL2150901, “Synthesis and biological activity of tricyclic cycloalkylimidazo-, pyrimido- and diazepinopurinediones” (Eur J Med Chem, 2011)
Calls of active or inactive are those of the source. No cut-off for these calls is given here.

Tests used:
Adenosine receptor A2a [1] = target: Adenosine receptor A2a (Rattus norvegicus, UniProt P30543); assay: Displacement of [3H]MSX-2 from adenosine A2A receptor in rat brain striatal membrane; assay type: cell membranes
Adenosine receptor A1 [2] = target: T1, Adenosine receptor A1 (Rattus norvegicus, UniProt P25099); assay: Displacement of [3H]CCPA from adenosine A1 receptor in rat brain cortical membrane; assay type: cell membranes
T1 sequence (P25099 whole entry): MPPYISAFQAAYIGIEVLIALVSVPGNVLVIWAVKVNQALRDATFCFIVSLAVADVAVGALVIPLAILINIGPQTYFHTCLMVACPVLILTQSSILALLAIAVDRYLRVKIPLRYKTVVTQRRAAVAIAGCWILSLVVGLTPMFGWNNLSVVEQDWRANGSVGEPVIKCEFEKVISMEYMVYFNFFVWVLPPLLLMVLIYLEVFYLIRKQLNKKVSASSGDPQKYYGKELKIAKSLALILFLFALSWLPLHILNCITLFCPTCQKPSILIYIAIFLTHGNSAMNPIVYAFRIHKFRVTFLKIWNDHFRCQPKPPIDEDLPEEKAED

Mus musculus [3] = assay: Anticonvulsant activity in F1 albino mouse assessed as protection against subcutaneous pentylenetetrazole-induced seizures at 300 mg/kg, ip after 4 hrs; assay type: functional, organism-based; design: dose 300 mg/kg
Summary of the method: (§1)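 Male albino F-1 mice (18–25 g), groups of 1–5 (rotorod 2–8). Compound given ip as a suspension in 0.5% methylcellulose at 30, 100 and 300 mg/kg. Seizures by maximal electroshock or subcutaneous pentylenetetrazole; neurotoxicity by rotorod. Read at 0.5 and 4 h, with some at 0.25, 1 and 2 h. Value is the minimum active dose, with protected (or toxic)/tested animals.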

[4] = target: T2, Adenosine receptor A1 (Rattus norvegicus) (UniProt P25099); assay: Displacement of [3H]CCPA from adenosine A1 receptor in rat brain cortical membrane at 25 uM; assay type: cell membranes
T2 sequence (whole entry): T1 sequence (P25099 whole entry)

Rattus norvegicus = species: Rattus norvegicus; assay: Selectivity ratio of Ki for adenosine A1 receptor in rat brain cortical membrane to Ki for adenosine A2A receptor in rat brain striatal membrane; assay type: cell membranes
Summary of the method: (§2)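 Ki ratios from radioligand competition binding. Rat A1 used brain cortical membranes and rat A2A used brain striatal membranes. Human A1 and A2A used membranes of CHO cells expressing the receptors. A1 radioligand [³H]CCPA; A2A radioligand [³H]MSX-2. Potent compounds were tested at 6–7 concentrations spanning 3 orders of magnitude.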

Mus musculus [5] = assay: Anticonvulsant activity in F1 albino mouse assessed as protection against maximal electroshock-induced seizures at 300 mg/kg, ip after 1 hr; assay type: functional, organism-based; design: dose 300 mg/kg; summary of the method: as §1
Mus musculus [6] = assay: Anticonvulsant activity in F1 albino mouse assessed as protection against maximal electroshock-induced seizures at 300 mg/kg, ip after 0.25 hrs; assay type: functional, organism-based; design: dose 300 mg/kg; summary of the method: as §1
Mus musculus [7] = assay: Neurotoxicity in F1 albino mouse assessed as minimal motor impairment at 300 mg/kg, ip after 0.25 hrs by rotorod test; assay type: toxicity, organism-based; design: dose 300 mg/kg, route intraperitoneal; settings: in vivo; summary of the method: as §1
Mus musculus [8] = assay: Anticonvulsant activity in F1 albino mouse assessed as protection against subcutaneous pentylenetetrazole-induced seizures at 300 mg/kg, ip after 1 hr; assay type: functional, organism-based; design: dose 300 mg/kg; summary of the method: as §1
Mus musculus [9] = assay: Anticonvulsant activity in F1 albino mouse assessed as protection against subcutaneous pentylenetetrazole-induced seizures at 300 mg/kg, ip after 0.25 hrs; assay type: functional, organism-based; design: dose 300 mg/kg; summary of the method: as §1
Mus musculus [10] = assay: Neurotoxicity in F1 albino mouse assessed as minimal motor impairment at 300 mg/kg, ip after 1 hr by rotorod test; assay type: toxicity, organism-based; design: dose 300 mg/kg, route intraperitoneal; settings: in vivo; summary of the method: as §1
Mus musculus [11] = assay: Anticonvulsant activity in F1 albino mouse assessed as protection against maximal electroshock-induced seizures at 300 mg/kg, ip after 4 hrs; assay type: functional, organism-based; design: dose 300 mg/kg; summary of the method: as §1
Mus musculus [12] = assay: Neurotoxicity in F1 albino mouse assessed as minimal motor impairment at 100 mg/kg, ip after 0.5 hrs by rotorod test; assay type: toxicity, organism-based; design: dose 100 mg/kg, route intraperitoneal; settings: in vivo; summary of the method: as §1
Mus musculus [13] = assay: Anticonvulsant activity in F1 albino mouse assessed as protection against subcutaneous pentylenetetrazole-induced seizures at 300 mg/kg, ip after 0.5 hrs; assay type: functional, organism-based; design: dose 300 mg/kg; summary of the method: as §1
Mus musculus [14] = assay: Anticonvulsant activity in F1 albino mouse assessed as protection against maximal electroshock-induced seizures at 300 mg/kg, ip after 0.5 hrs; assay type: functional, organism-based; design: dose 300 mg/kg; summary of the method: as §1
Mus musculus [15] = assay: Neurotoxicity in F1 albino mouse assessed as minimal motor impairment at 300 mg/kg, ip after 4 hrs by rotorod test; assay type: toxicity, organism-based; design: dose 300 mg/kg, route intraperitoneal; settings: in vivo; summary of the method: as §1
Mus musculus [16] = assay: Neurotoxicity in F1 albino mouse assessed as minimal motor impairment at 300 mg/kg, ip after 0.5 hrs by rotorod test; assay type: toxicity, organism-based; design: dose 300 mg/kg, route intraperitoneal; settings: in vivo; summary of the method: as §1
[17] = target: T3, Adenosine receptor A3 (Homo sapiens) (UniProt P0DMS8); assay: Displacement of [3H]PSB-11 from human recombinant adenosine A3 receptor expressed in CHO cells at 10 uM; assay type: cell-based
T3 sequence (whole entry): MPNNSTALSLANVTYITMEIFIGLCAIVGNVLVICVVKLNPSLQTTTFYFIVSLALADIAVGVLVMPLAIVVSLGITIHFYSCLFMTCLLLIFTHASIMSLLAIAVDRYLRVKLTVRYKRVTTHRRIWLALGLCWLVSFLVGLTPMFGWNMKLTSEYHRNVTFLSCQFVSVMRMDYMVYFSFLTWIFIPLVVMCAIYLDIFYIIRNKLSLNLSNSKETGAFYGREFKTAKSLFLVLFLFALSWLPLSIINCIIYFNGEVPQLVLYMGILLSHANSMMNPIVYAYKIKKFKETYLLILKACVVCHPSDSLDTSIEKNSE
Summary of the method: (§3)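 CHO cell membranes expressing the human receptor. Radioligands: A1 [3H]CCPA; A2B [3H]ZM241385 or [3H]PSB-603; A3 [3H]PSB-11. […] Potent compounds run at 6–7 concentrations spanning 3 orders of magnitude; Ki ± SEM.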

Adenosine receptor A2a [18] = target: Adenosine receptor A2a (Homo sapiens, UniProt P29274); assay: Displacement of [3H]MSX-2 from human recombinant adenosine A2A receptor expressed in CHO cells; assay type: cell-based
Sequence of Adenosine receptor A2a (Homo sapiens, UniProt P29274) (P29274 whole entry): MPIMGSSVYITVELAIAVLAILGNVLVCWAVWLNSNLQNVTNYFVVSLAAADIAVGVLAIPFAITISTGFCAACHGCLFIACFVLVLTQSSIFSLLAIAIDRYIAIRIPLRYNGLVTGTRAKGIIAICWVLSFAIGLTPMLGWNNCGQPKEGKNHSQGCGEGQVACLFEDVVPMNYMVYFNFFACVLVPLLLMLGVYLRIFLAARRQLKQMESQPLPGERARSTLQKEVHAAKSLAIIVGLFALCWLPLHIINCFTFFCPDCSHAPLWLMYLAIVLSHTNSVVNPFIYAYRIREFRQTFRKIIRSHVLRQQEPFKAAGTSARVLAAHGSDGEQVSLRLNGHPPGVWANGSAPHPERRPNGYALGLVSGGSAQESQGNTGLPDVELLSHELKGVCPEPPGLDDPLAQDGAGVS

Adenosine receptor A1 [19] = target: T4, Adenosine receptor A1 (Homo sapiens, UniProt P30542); assay: Displacement of [3H]CCPA from human recombinant adenosine A1 receptor expressed in CHO cells; assay type: cell-based
T4 sequence (P30542 whole entry): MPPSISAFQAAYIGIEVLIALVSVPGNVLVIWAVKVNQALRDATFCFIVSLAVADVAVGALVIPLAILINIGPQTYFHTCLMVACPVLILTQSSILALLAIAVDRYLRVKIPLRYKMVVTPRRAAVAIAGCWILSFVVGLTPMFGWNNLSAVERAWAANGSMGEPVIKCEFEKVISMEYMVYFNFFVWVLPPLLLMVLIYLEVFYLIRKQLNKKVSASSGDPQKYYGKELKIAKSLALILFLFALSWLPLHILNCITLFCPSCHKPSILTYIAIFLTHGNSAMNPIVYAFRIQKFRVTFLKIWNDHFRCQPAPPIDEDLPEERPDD

Adenosine receptor A2b [20] = target: T5, Adenosine receptor A2b (Homo sapiens, UniProt P29275); assay: Displacement of [3H]PSB-603 from human recombinant adenosine A2B receptor expressed in CHO cells; assay type: cell-based; summary of the method: as §3
T5 sequence (P29275 whole entry): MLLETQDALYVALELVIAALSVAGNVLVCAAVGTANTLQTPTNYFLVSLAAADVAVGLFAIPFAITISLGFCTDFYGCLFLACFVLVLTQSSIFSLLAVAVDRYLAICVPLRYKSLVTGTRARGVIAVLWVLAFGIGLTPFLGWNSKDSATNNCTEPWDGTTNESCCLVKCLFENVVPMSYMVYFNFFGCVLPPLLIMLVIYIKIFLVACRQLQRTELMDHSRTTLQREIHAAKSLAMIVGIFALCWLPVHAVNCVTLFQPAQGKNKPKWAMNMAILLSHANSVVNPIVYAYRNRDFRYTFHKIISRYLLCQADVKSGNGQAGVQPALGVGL

Adenosine receptor A3 = target: T6, Adenosine receptor A3 (Homo sapiens, UniProt P0DMS8); assay: Displacement of [3H]PSB-11 from human recombinant adenosine A3 receptor expressed in CHO cells; assay type: cell-based
T6 sequence (P0DMS8 whole entry): T3 sequence (whole entry)

[21] = target: T7, Adenosine receptor A2b (Homo sapiens) (UniProt P29275); assay: Displacement of [3H]PSB-603 from human recombinant adenosine A2B receptor expressed in CHO cells at 10 uM; assay type: cell-based; summary of the method: as §3
T7 sequence (whole entry): T5 sequence (P29275 whole entry)

[22] = target: T7, Adenosine receptor A2b (Homo sapiens); assay: Displacement of [3H]ZM241385 from human adenosine A2B receptor expressed in CHO cells at 10 uM; assay type: cell-based; summary of the method: as §3
Adenosine receptor A2b [23] = target: T5, Adenosine receptor A2b; assay: Displacement of [3H]ZM241385 from human adenosine A2B receptor expressed in CHO cells; assay type: cell-based
CHO = assay: Selectivity ratio of Ki for human recombinant adenosine A2A receptor expressed in CHO cells to Ki for adenosine A2A receptor in rat brain striatal membrane; assay type: cell-based; summary of the method: as §2
[24] = target: T8, Adenosine receptor A1 (Homo sapiens) (UniProt P30542); assay: Displacement of [3H]CCPA from human recombinant adenosine A1 receptor expressed in CHO cells at 10 uM; assay type: cell-based; summary of the method: as §3
T8 sequence (whole entry): T4 sequence (P30542 whole entry)

Sequence of Adenosine receptor A2a (Rattus norvegicus, UniProt P30543) (P30543 whole entry): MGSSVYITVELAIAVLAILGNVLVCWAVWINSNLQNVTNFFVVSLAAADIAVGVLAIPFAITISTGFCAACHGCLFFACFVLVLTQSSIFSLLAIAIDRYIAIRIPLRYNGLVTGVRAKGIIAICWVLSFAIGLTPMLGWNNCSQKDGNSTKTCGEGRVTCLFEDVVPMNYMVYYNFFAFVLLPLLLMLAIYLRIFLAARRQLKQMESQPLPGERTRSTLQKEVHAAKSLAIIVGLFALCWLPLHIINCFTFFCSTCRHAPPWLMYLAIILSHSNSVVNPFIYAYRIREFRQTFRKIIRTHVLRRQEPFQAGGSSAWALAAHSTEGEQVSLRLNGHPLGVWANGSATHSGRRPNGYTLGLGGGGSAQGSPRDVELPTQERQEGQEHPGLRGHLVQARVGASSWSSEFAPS

| Ki (Adenosine receptor A2a [1]) [µM] | Ki (Adenosine receptor A1 [2]) [µM] | inhibition [4] [%] | Ratio Ki (Rattus norvegicus) | inhibition [17] [%] | Ki (Adenosine receptor A2a [18]) [µM] | Ki (Adenosine receptor A1 [19]) [µM] | Ki (Adenosine receptor A3) [µM] | SMILES | Activity (Mus musculus [3]) | Activity (Mus musculus [5]) | Activity (Mus musculus [6]) | Activity (Mus musculus [7]) | Activity (Mus musculus [8]) | Activity (Mus musculus [9]) | Activity (Mus musculus [10]) | Activity (Mus musculus [11]) | Activity (Mus musculus [12]) | Activity (Mus musculus [13]) | Activity (Mus musculus [14]) | Activity (Mus musculus [15]) | also measured |
| --- | --- | --- | --- | --- | --- | --- | --- | --- | --- | --- | --- | --- | --- | --- | --- | --- | --- | --- | --- | --- | --- |
| 3.81 | ≥ 25 | 44 | 7 |  |  |  |  | Cn1c(=O)c2c(nc3n2CCCCN3C2CCC(O)CC2)n(C)c1=O (mixture of isomers) | inactive | inactive | inactive | Non-toxic | inactive | inactive | Non-toxic | inactive | Non-toxic | Active | inactive | Non-toxic |  |
| 1.93 | ≥ 10 | 39 | > 5 | 5 | 0.847 | 10.3 | > 10 | Cn1c(=O)c2c(nc3n2CCCN3C2CCC2)n(C)c1=O | inactive | inactive | inactive | Non-toxic | inactive | inactive | Non-toxic | inactive |  | inactive | inactive | Non-toxic | Activity (Mus musculus [16]): Non-toxic; Ki (Adenosine receptor A2b [20]): > 10 µM; inhibition [21]: 21% |
| 0.57 | ≥ 25 | 33 | > 44 | 52 | 1.53 | > 10 | > 10 | Cn1c(=O)c2c(nc3n2CCCN3C2CCCCCCC2)n(C)c1=O | inactive | inactive | inactive | Non-toxic | inactive | inactive | Non-toxic | inactive | Non-toxic | Active | inactive | Non-toxic | inhibition [22]: 32%; Ki (Adenosine receptor A2b [23]): > 10 µM; Ratio Ki (CHO): 3; inhibition [24]: 17% |
